{"data": "Results pooled from the literature", "sample": "plasma"}
{"SMILES": "OC[C@H]1O[C@@H](c2cc(Cc3ccc(C4CC4)cc3)c(Cl)c3c2CCO3)[C@H](O)[C@@H](O)[C@@H]1O", "test system": "human", "conditions": "oral, 0.3 mg, single dose, fasted", "AUC(0-t)": "0.0265 µg·h/mL"}
{"SMILES": "C=CC(=O)NC1CCN(c2ncc3ncnc(Nc4ccc(Oc5ccc6c(c5)ncn6C)c(C)c4)c3n2)CC1", "test system": "male human", "conditions": "intravenous, 100 µg, healthy volunteers", "AUC(0-t)": "2.62 nM·h"}
{"SMILES": "COc1ccc(-c2c(Nc3ccccn3)[nH]c3c(C4=CCCCC4)c(-c4ccccc4)nn3c2=O)cc1", "test system": "human", "conditions": "oral, 50 mg once daily, multiple doses, steady state, patients", "AUC(0-t)": "33.4 µg·h/mL"}
{"SMILES": "CC(=O)N(C)[C@H]1CCN(C(=O)c2cnc3c(c2)C[C@](C)(c2ccc(F)cc2)N3)C1", "test system": "male human", "conditions": "oral, 30 mg, multiple doses, once daily", "AUC(0-t)": "3420 nM·h"}
{"SMILES": "COc1ccc2c(c1)CN(C(=O)CCN1CCC(Cc3ccccc3)CC1)CC[S@@+]2[O-]", "test system": "male human", "conditions": "intravenous, 0.05 mg/kg, healthy volunteers", "AUC(0-t)": "0.241 µg·h/mL"}
{"SMILES": "CC(C)n1c(C2CCNCC2)nc2c([N+](=O)[O-])c(Br)c(Br)cc21", "test system": "human", "conditions": "oral, 50 mg, patients", "AUC(0-t)": "0.451 µg·h/mL"}
{"SMILES": "CC(=O)O[C@H]1C(=O)[C@@]2(C)[C@H]([C@H](OC(=O)c3ccccc3)[C@]3(O)C[C@H](OC(=O)[C@H](O)[C@@H](NC(=O)c4ccccc4)c4ccccc4)C(C)=C1C3(C)C)[C@]1(OC(C)=O)CO[C@@H]1C[C@@H]2O", "test system": "human", "conditions": "intravenous, 80 mg/m²", "AUC(0-t)": "3250 nM·h"}
{"SMILES": "Cc1cc(-c2nccc3c2ccn3CC(=O)Nc2ccc(-c3cnccn3)cn2)ccn1", "test system": "human", "conditions": "oral, 7 mg, single dose", "AUC(0-t)": "498 nM·h"}
{"SMILES": "C[C@@H](Oc1ccc(S(C)(=O)=O)cc1C(=O)N1C[C@@H]2C[C@]2(c2cc(C(F)(F)F)on2)C1)C(F)(F)F", "test system": "human", "conditions": "oral, 10 mg, single dose, fed", "AUC(0-t)": "1810 nM·h"}
